Measured values as given in the EternaBench riboswitch data.

System: MS2 coat protein
Test: apparent Kd, MS2 coat protein; higher = weaker binding; RNA-MaP array; FMN 200 µM where present
How it was run: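 Apparent Kd: the median of filtered binding-curve fits from single clusters. Designs were transcribed on Illumina sequencing-chip clusters by stalled E. coli RNA polymerase and titrated with SNAP-549-labelled MS2 coat protein from 0.7 or 1.5 nM, doubling to 3 µM, in 100 mM Tris-HCl pH 7.5, 80 mM KCl, 4 mM MgCl2, BSA, DTT, yeast tRNA and Tween-20. Each series ran without and then with constant ligand, and green signal was normalised to red-channel RNA signal and control-cluster median Fmax.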

[1] = designed as: OFF switch for flavin mononucleotide, no ligand
[2] = ligand present: flavin mononucleotide, designed as: OFF switch for flavin mononucleotide
[3] = designed as: ON switch for flavin mononucleotide, no ligand
[4] = ligand present: flavin mononucleotide, designed as: ON switch for flavin mononucleotide

| Sequence | apparent Kd [1] [nM] | apparent Kd [2] [nM] | apparent Kd [3] [nM] | apparent Kd [4] [nM] |
| --- | --- | --- | --- | --- |
| CAGCGAAAGCUGAAUCUGUAGAGAGAGGAUAUACAUCAUAAGAUGCAUACAUGAGGAUCACCCAUGUAGAAGGCUCUCUACAGU | 5.49 | 6.83 |  |  |
| GCUUCGGCUGUGAGGAUAUCGGGCCCGAAAGGGCCCGAGAAGGCACAUGAGGAUCACCCAUGUAAGGUUGAAGU | 18.8 | 15.4 |  |  |
| UCAUUGUAAGGAUAUAAAAGCUCGCGGAAUUGCACGGGUUGUUAGAAGGUACAUGAGGAUCACCCAUGUUCCUA | 17.1 | 22.1 |  |  |
| GGCAGCUCGUGAGGAUAUACAACACUGCUUCGGCAGUGUAUUAAGAUCACAUGAGGAUCACCCAUGUAGAAGGCACGAGCUGAU | 13.9 | 254 |  |  |
| UCCUCACAUGAGGAUCACCCAUGUCAGGAUAUACCCAAAGCUGCGAAAAUAUCCAGCUGUAGAAGGGACAGGCU | 18.3 | 20.1 |  |  |
| ACGGAACAUGAGGAUCACCCAUGUAUCUGAGAUAAGGUCUCGCAGGAUAUUCAGAGAAGCCUAUCGGAGAAGGGUGACACCAAA |  |  | 38.4 | 15.5 |
| GCCAGUUAUGUAGGAUAUGCGAGGCGAGCCUGAGCAGAAGGACAUGAGGAUCACCCAUGUAUUGCGGUUUGAGUUCUGAUCGCU | 23.4 | 58.6 |  |  |
| CAGAAGUCAGGAUAUGCAUGGCGGGACUUGCGUCGUGGCGUGCAGAAGGGACAUGAGGAUCACCCAUGUAAAGG | 174 | 300 |  |  |
| GGUACUCAAAGAGUACCAAUACGAACAUGAGGAUCACCCAUGUAGGAUAUGCUACUCAAAGAGUAGCAGAAGGACAUGUGCCUA | 19.1 | 106 |  |  |
| GAUCUACAUGAGGAUCACCCAUGUAAGGAUAUCGUCACUGGAGCUUCGGCUCCAGUGACGAGAAGGUACAAUUA | 28.8 | 32.1 |  |  |
| AUUUUAAUGUCAGGAUAUAUUAGUUUAUAUAUAGUAGAAGGGAUAAUUAUACUCAUGUACAUGAGGAUCACCCAUGUUAAAUAA |  |  | 216 | 79.1 |
| UCGGCCGCUGGGUUGUACGAUGACAGAAGGGCACACCGGGUGCCGCACAUGAGGAUCACCCAUGUGCAGGAUAUGUCAUCCUGA | 11.1 | 8.25 |  |  |
| CUGGAAGUCACAGGAUAUCCGGACACAUGUCCAGGAGAAGGGUGAGUAGUUUCACAUGAGGAUCACCCAUGUGGCGGUUCCAGA |  |  | 264 | 21.2 |
| AAACCUUCUGAGGAUAUCUGAGGCCCUGCGCUUAGAGAAGGUAGUACAUGAGGAUCACCCAUGUCCGCGCUGGG | 16.3 | 17.9 |  |  |
| GGAUAGGACAGAGGAUAUACGUGCUAGAGAUACUAGCAAAAUUUCCUCACAUGAGGAUCACCCAUGUAGAAGGCUGUCGUAUCG | 15.3 | 334 |  |  |
| UCGCUCCGUGUAGGAUAUCGUUGUAUUCUGCGGCGAGAAGGACAUGAGGAUCACCCAUGUAUGUUAUUAUCACGCGUGGCGCAA | 21 | 18.9 |  |  |
| UUUAUAAGAAAAUAAACGAAGUGGCCAGAAGGUGAAUGCCACAUGAGGAUCACCCAUGUUUCGAUCAAGGAUAUGGUUUCUCAC |  |  | 400 | 107 |
| AAUAAACUCACAGGAUAUAGCAGAGGUCGCCUGAACUUACAGGCGACGAUGCUAGAAGGGUGACCACAUGAGGAUCACCCAUGU |  |  | 825 | 136 |
| AUAACGUCAGGAUAUUUCCAGAGGGUCAUAGGACCCAUUGGAAAGAAGGGACAUGAGGAUCACCCAUGUCGGUG | 136 | 391 |  |  |
| GUAGCAUACCGAGGAUAUUCAUACAAUAAAUAAACAUGAGGAUCACCCAUGUGGCGAAAGCCUAGGGAGAAGGCGGAAUGCUAC |  |  | 154 | 21.8 |
| AGGGUUGUGCUAGGAUAUCCAGGUUUGCAACAAGGAGAAGGAGCACAUGAGGAUCACCCAUGUUCUCAAAGGCCAUGGCAAUAU | 12.4 | 56.3 |  |  |
| AAUAUAAGAGCUGGAAAUAACUCAACAUGAGGAUCACCCAUGUAGGAUAUCAGCACGAUAAGUGCUGAGAAGGACAUCCAGCUC | 14.4 | 14.6 |  |  |
| UUGGACGUCGUAAGAUAUGUAGGAUAUUCCUACAUGAGGAUCACCCAUGUUGACAUGGAAGAAGGACAGAAGGACGAUGUCCAU |  |  | 285 | 5.51 |
| AAAACAUGAGGAUCACCCAUGUAAAGAUCACUUAAUAGUUGUGAGGAUAUACGAUUUUAAAGCUAGUAGAAGGCACUGGGUACA |  |  | 28.1 | 36.1 |
| UAAUGUAUAUAGGAUAUCUAGCUGGAUACAGCUAGAGAAGGAUGUACAUGAGGAUCACCCAUGUAAAUCUCAAU | 18.3 | 31.2 |  |  |
| UGAGCCUCGUGAGGAUAUACAUGAGGAUCACCCAUGUAAUAGGAUGAACGGAGGAAACUCCGAAUGUAGAAGGCACGAGGCUCA | 77.7 | 664 |  |  |
| UUGCCUCAGAACAUGAGGAUCACCCAUGUGCUGCGGGCAACGUAGGAUAUGAUGGCGUGACGCCAUCAGAAGGAUGAUGGUACC |  |  | 5.92 | 6.15 |
